These results are taken from ChEMBL document CHEMBL1139481, “Synthesis and biological activity of anticancer ether lipids that are specifically released by phospholipase A2 in tumor tissue” (J Med Chem, 2005).

Common to all, as to type: functional, cell-based
One assay relates to HT-29. Put plainly: Cytotoxicity against human HT29 cells after 72 hrs by MTT assay. Particulars: HT-29, 72 h. The gist of the method:
(§1)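 Cells (Caco-2 in Dulbecco's modified Eagle medium; HT-29 in McCoy's 5A; both with 10% FCS and 2 mM L-glutamine; KATO III in RPMI 1640 with 10% heat-inactivated FCS, 2 mM L-glutamine, 1 mM pyruvate, 5% CO2, 37 °C) plated at 1 × 10^4/well 24 h before adding AELs in PBS with 5-30% ethanol. After 72 h, MTT read-out. IC50 is 50% reduction in cell number; mean ± SD, n = 3-9.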

Assay [1] concerns MDA-MB-435. Put plainly: Inhibition of Akt phosphorylation in MDA-MB-435 cells after 2 hrs. The conditions noted are these: Homo sapiens, MDA-MB-435, 2 h. The gist of the method: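 MDA-MB-435 cells at 70% confluency, serum-starved 18 h, then given compound for 2 h and stimulated with insulin 10 µg/mL for 30 min. Lysates taken in Laemmli buffer after an ice-cold PBS wash. Western blot probed for Ser473 phospho-Akt, with total Akt as loading control. Controls: no insulin, and wortmannin 2 µM for 2 h before insulin.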

Assay [2] deals with MDA-MB-435. In words: Cytotoxicity against human MDA-MB-435 cells after 3 days in serum free conditions by MTT assay. Particulars: MDA-MB-435, 72 h. The gist of the method:
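MDA-MB-435 cells grown in Dulbecco's modified Eagle medium with 10% FCS and 2 mM L-glutamine, then plated at 1 × 10^4/well 24 h before treatment. Lipids in PBS with 5-30% ethanol were added, and cells were incubated 3 days without serum to match the Akt study conditions. MTT read-out was expressed as percentage reduction in incorporated MTT, run in triplicate.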
(In general: Tetrazolium dyes change colour on reduction, which living cells bring about.)

A short description of assay [3]: Cytotoxicity against human KATO3 cells after 72 hrs by MTT assay. Particulars: KATO3, 72 h. The gist of the method:
as §1

The next assay deals with Caco-2. Put plainly: Cytotoxicity against human Caco-2 cells after 72 hrs by MTT assay. The conditions noted are these: Caco-2, 72 h. The gist of the method:
as §1

pIC50: −log10 of the molar value.

`CCCCCCCCCCCCCCCCOC[C@@H](O)COP(=O)(O)OC[C@H](O)CO`: the pIC50 (usually −log10 of the IC50, conventionally taken in molar units) is 3.98 with HT-29, 4.62 in the assay with MDA-MB-435 [1] and 4.14 with MDA-MB-435 [2].
With `CCCCCCCCCCCCCCCCOC[C@@H](O)COP(=O)(O)OC[C@@H](O)CO`, the negative-log IC50 (pIC50) in the assay with HT-29 was 4.70; in the assay on MDA-MB-435 [1], 4.62; in assay [3], 4.31; with Caco-2, 4.12; in the assay on MDA-MB-435 [2], 4.33.
Regarding `CCCCCCCCCCCCCCCCOP(=O)([O-])OCC[N+](C)(C)C` [MILTEFOSINE], the results for the pIC50 in the assay on MDA-MB-435 [1] and in the assay on MDA-MB-435 [2] were 5.30 and 4.64, respectively.
As to `CCCCCCCCCCCCCCCCCCOCC(COP(=O)([O-])OCC[N+](C)(C)C)OC` (configuration not stated) [EDELFOSINE], the values for the pIC50 in the assay on MDA-MB-435 [1] and in the assay on MDA-MB-435 [2] were 5.52 and 4.92, respectively.
